These results are taken from ChEMBL document CHEMBL5678798 (Clin Cancer Res, 2009).

Data set [1] concerns the target Testis-specific serine/threonine-protein kinase 1 (Homo sapiens) (UniProt Q9BXA7). The experiment in a line: Inhibition of 6His-tagged recombinant human full length TSSK1 expressed in baculovirus infected Sf21 cells at 3 uM by filter binding assay relative to control. A digest of the protocol: (§1)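 KinaseProfiler panel of 233 kinases: radiometric filter-binding activity assays with compound at 0.3 or 3 µmol/L. Read-out is percent inhibition.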

The nature of data set [2]: Toxicity in nu/nu CD-1 mouse implanted with mouse NIH-3T3/LISN cells assessed as reduction in body weight at 30 mg/kg, po for 21 days. Type of data set: organism-based. The settings on record: in vivo, 504 h, time 21 day.
The target in data set [3] is High affinity nerve growth factor receptor (Homo sapiens, UniProt P04629). The experiment in a line: Inhibition of N-terminal His6-tagged recombinant human TrkA (440 to end residues) expressed in baculovirus infected Sf21 cells by filter binding assay.
Data set [4] concerns the target Serine/threonine-protein kinase SIK2 (Homo sapiens, UniProt Q9H0K1). The experiment in a line: Inhibition of SIK2 (unknown origin).
Data set [5] addresses Receptor tyrosine-protein kinase erbB-2 (Homo sapiens, UniProt P04626). The experiment in a line: Inhibition of ErbB2 (unknown origin).
Data set [6] has as its target PI3K p110 alpha/p85 alpha (Mus musculus) (UniProt P26450+P42337). The experiment in a line: Inhibition of recombinant mouse N-terminal 6His-tagged full length P110alpha/full length mouse p85alpha expressed in baculovirus infected Sf21 cells at 0.3 uM by filter binding assay relative to control.
In data set [7] the target is NUAK family SNF1-like kinase 1 (Homo sapiens) (UniProt O60285). The experiment in a line: Inhibition of N-terminal 6His-tagged recombinant human ARK5 (2 to end residues) expressed in baculovirus infected Sf21 cells at 0.3 uM by filter binding assay relative to control. A digest of the protocol: as §1
In data set [8] the target is Protein kinase C theta type (Homo sapiens, UniProt Q04759). The experiment in a line: Inhibition of PKCtheta (unknown origin).
The subject of another data set is SK-OV-3. The experiment in a line: Antiproliferative activity against human SK-OV-3 cells assessed as reduction in cell viability after 72 hrs by CellTiter-Glo assay. Type of data set: functional, cell-based. The settings on record: SK-OV-3, 72 h. A digest of the protocol: (§2)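 Cells seeded in 96-well plates, left overnight at 37°C, then exposed to a range of test concentrations for 72 h. Viability read by CellTiter-Glo luminescence; IC50 from four-parameter curve fit. Lines kept at 37°C, 5% CO2, in recommended growth medium.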
In general terms: Cellular ATP, detected with luciferase, serves as a proxy for viable cell number.

The test system of the next data set is MX1. The experiment in a line: Antiproliferative activity against human MX1 cells assessed as reduction in cell viability after 72 hrs by CellTiter-Glo assay. It is filed as functional, cell-based. The settings on record: MX1, 72 h. A digest of the protocol:
as §2

The next data set relates to COLO 205. The experiment in a line: Induction of cell cycle arrest in human COLO 205 cells assessed as decrease in cells accumulation at S phase at 0.03 to 10 uM incubated for 24 to 48 hrs by propidium iodide staining based flow cytometric analysis. Particulars: dose 0.03-10 µM, time lower 24.0 hrs, time upper […]. Type of data set: functional. The essentials:
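COLO 205, MCF-7 or NCI-H929 cells seeded in 96-well plates overnight at 37°C, then exposed to DMSO or increasing compound concentrations for 24 or 48 h. Fixed and stained with propidium iodide (Vindelov method), then analysed by flow cytometry for sub-G1, G1, S and G2-M fractions. Experiment repeated twice.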
(In general: A flow cytometer gives signals particle by particle.)

The target of data set [9] is Dual specificity tyrosine-phosphorylation-regulated kinase 2 (Homo sapiens) (UniProt Q92630). The experiment in a line: Inhibition of 6His-tagged recombinant full-length human DYRK2 expressed in baculovirus infected Sf21 cells at 3 uM by filter binding assay relative to control. The essentials:
as §1

Data set [10] addresses Tyrosine-protein kinase Fer (Homo sapiens, UniProt P16591). The experiment in a line: Inhibition of N-terminal His6 tagged recombinant human Fer (541 to end residues) expressed in baculovirus infected Sf21 cells by filter binding assay.
Data set [11] concerns the target Proto-oncogene tyrosine-protein kinase Src (Homo sapiens, UniProt P12931). The experiment in a line: Inhibition of SRC1 (unknown origin).
Data set [12] has as its target Fibroblast growth factor receptor 2 (Homo sapiens) (UniProt P21802). The experiment in a line: Inhibition of N-terminal, His6-tagged recombinant human FGFR2 (456 to 765 residues) expressed in baculovirus infected Sf21 cells at 0.3 uM by filter binding assay relative to control.
The target of data set [13] is Fibroblast growth factor receptor 4 (Homo sapiens) (UniProt P22455). The experiment in a line: Inhibition of N-terminal His6-tagged recombinant human FGFR4 (442 to 755 residues) expressed in baculovirus infected Sf21 cells at 0.3 uM by filter binding assay relative to control.
Another data set has as its system NIH-3T3/LISN. The experiment in a line: In vivo inhibition of IGF1R in mouse NIH-3T3/LISN cells implanted in IGF1-stimulated nu/nu CD-1 mouse assessed as reduction in IGF1R phosphorylation at 30 mg/kg, po pretreated for 48 to 72 hrs followed by IGF1 stimulation and measured after 10 min by […] relative to control. It is filed as functional, organism-based. Particulars: time 2880-4330 min. The essentials: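 Time course: tumor-bearing female nu/nu CD-1 mice, three per group, given a single oral 30 mg/kg dose or vehicle. IGF-I given 10 min before blood and tumor collection at each time point. Tumor phospho-IGF-IR/total IGF-IR measured by capture-plate europium phosphotyrosine assay and expressed as % of ligand-stimulated control.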

Data set [14] is described as follows: Toxicity in nu/nu CD-1 mouse implanted with mouse NIH-3T3/LISN cells assessed as reduction in body weight at 30 mg/kg, po administered twice daily for 5 to 21 days relative to control. It is filed as organism-based. More on the design: scale not given: the % may be the effect or the level left. The settings on record: in vivo, time 5-21 day.
The target of data set [15] is Ribosomal protein S6 kinase alpha-1 (Homo sapiens, UniProt Q15418). The experiment in a line: Inhibition of RSK1 (unknown origin).
Data set [16] can be described thus: Inhibition of C-terminal His6-tagged human full length CDK2/N-terminal GST-tagged human full length cyclinA expressed in baculovirus infected Sf21 cells at 3 uM by filter binding assay relative to control. The settings on record: condition cancer. A digest of the protocol:
as §1

A further data set has as its system HT-29. The experiment in a line: Antitumor activity against human HT-29 cells xenografted in nu/nu CD-1 mouse assessed as reduction in tumor growth at 30 mg/kg, po for 21 days relative to control. Particulars: HT-29, 504 h, time 21 day, read-out: TGI. Type of data set: functional. A digest of the protocol:
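Exponentially growing cells implanted s.c. in the right flank of 8–10-wk-old female athymic nu/nu CD-1 mice. At 150–200 mm3, block-randomized by tumor size into groups of eight. Oral dosing once or twice daily for 21 d; vehicle 20% sulfobutylether-β-cyclodextrin, pH 3.5. Calipers twice weekly; volume = length×width²/2. Growth inhibition = 100×[1 − treated growth/vehicle growth].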
Background: In xenograft studies the graft and the host belong to different species.

In data set [17] the target is Mitogen-activated protein kinase kinase kinase 9 (Homo sapiens) (UniProt P80192). The experiment in a line: Inhibition of N-terminal 6His-tagged recombinant human MLK1 (134 to 414 residues) expressed in baculovirus infected Sf21 cells at 0.3 uM by filter binding assay relative to control. The essentials: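 Outsourced single-concentration screen in a commercial panel of 233 protein kinases, run as radiometric filter-binding activity assays. Test agent was tested at 0.3 or 3 µmol/L, as given in each line, from a 10 mmol/L DMSO stock. Activity is expressed as percent inhibition relative to control.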
Sequence of Mitogen-activated protein kinase kinase kinase 9 (Homo sapiens) (P80192 whole entry, looked up, the tested form may be a part): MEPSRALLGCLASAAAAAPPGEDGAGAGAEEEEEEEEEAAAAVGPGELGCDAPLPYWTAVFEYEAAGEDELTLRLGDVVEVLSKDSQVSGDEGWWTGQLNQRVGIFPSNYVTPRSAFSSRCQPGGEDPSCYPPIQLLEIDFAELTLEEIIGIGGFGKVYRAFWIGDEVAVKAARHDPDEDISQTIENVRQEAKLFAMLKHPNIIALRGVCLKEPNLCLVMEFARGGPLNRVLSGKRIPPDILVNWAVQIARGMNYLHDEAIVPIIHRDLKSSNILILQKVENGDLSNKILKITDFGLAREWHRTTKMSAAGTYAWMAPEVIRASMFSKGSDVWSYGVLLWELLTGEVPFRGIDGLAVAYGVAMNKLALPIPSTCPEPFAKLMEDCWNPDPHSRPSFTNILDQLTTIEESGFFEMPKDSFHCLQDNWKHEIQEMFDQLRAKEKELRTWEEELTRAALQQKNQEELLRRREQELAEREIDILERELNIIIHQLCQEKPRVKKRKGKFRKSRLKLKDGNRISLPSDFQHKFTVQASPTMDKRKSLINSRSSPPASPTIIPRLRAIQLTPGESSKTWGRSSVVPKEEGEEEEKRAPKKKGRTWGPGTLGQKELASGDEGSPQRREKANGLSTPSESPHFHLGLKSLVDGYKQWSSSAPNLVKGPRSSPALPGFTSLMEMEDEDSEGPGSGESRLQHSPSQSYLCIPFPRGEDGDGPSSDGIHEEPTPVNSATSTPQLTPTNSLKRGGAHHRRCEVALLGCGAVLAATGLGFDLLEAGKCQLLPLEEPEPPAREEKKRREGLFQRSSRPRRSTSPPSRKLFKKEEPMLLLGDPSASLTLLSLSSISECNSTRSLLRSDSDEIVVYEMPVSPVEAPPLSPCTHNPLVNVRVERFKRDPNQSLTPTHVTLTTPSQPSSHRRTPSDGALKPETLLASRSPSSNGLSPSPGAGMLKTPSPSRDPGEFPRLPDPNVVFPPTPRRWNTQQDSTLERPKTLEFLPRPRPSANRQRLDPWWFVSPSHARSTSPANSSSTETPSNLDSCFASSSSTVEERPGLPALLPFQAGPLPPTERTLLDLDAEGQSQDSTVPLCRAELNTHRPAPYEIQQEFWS

In data set [18] the target is Tyrosine-protein kinase BTK (Homo sapiens, UniProt Q06187). The experiment in a line: Inhibition of N-terminal His6-tagged recombinant full-length human BTK expressed in baculovirus infected Sf21 cells by filter binding assay.

pIC50: −log10 of the molar value. Activity calls are given as the source filed them. The rule behind the calls is not given here.

Sequence of Serine/threonine-protein kinase SIK2 (Q9H0K1 whole entry): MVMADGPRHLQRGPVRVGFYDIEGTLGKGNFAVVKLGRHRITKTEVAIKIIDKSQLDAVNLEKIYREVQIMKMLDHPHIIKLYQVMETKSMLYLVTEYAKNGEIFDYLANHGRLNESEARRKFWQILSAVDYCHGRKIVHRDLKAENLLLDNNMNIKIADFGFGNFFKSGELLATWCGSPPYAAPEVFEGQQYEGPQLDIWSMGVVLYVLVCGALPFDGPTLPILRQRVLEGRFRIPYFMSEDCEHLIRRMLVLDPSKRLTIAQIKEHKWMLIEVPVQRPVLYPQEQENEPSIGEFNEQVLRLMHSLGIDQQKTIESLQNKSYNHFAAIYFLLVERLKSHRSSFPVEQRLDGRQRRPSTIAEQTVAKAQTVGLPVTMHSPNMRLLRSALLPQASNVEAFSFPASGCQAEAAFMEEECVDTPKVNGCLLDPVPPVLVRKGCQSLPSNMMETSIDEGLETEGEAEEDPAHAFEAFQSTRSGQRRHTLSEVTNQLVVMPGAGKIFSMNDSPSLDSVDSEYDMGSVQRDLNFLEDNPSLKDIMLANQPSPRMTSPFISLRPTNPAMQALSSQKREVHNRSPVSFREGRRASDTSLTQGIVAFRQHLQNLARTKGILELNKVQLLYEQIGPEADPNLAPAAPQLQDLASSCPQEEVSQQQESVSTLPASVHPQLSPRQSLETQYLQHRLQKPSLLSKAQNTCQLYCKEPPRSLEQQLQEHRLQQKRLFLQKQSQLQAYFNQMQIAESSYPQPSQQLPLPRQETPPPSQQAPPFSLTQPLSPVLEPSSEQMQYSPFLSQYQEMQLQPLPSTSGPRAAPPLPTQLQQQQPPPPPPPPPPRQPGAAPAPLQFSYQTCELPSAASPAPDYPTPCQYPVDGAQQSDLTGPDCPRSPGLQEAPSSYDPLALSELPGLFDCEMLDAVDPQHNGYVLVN
Sequence of Tyrosine-protein kinase Fer (P16591 whole entry): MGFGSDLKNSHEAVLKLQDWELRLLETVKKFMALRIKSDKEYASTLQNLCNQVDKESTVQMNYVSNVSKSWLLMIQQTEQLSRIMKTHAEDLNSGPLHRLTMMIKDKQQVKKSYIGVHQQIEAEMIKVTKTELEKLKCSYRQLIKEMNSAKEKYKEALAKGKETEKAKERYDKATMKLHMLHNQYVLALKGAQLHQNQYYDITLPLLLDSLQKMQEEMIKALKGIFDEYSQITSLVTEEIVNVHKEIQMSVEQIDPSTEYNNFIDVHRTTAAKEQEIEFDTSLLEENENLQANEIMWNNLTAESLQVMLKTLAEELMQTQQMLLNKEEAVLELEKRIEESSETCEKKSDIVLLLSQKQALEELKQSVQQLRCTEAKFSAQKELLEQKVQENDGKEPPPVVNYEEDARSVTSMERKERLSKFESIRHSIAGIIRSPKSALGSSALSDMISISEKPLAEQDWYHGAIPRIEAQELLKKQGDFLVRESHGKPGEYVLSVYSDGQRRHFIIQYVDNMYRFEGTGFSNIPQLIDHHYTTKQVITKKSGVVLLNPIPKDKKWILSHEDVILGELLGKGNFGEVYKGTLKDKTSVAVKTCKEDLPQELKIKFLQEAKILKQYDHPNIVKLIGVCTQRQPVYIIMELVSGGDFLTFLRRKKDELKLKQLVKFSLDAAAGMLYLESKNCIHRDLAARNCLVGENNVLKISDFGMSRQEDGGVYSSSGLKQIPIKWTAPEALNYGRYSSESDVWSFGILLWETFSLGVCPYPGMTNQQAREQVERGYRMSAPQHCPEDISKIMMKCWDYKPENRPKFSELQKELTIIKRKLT
Sequence of Receptor tyrosine-protein kinase erbB-2 (P04626 whole entry): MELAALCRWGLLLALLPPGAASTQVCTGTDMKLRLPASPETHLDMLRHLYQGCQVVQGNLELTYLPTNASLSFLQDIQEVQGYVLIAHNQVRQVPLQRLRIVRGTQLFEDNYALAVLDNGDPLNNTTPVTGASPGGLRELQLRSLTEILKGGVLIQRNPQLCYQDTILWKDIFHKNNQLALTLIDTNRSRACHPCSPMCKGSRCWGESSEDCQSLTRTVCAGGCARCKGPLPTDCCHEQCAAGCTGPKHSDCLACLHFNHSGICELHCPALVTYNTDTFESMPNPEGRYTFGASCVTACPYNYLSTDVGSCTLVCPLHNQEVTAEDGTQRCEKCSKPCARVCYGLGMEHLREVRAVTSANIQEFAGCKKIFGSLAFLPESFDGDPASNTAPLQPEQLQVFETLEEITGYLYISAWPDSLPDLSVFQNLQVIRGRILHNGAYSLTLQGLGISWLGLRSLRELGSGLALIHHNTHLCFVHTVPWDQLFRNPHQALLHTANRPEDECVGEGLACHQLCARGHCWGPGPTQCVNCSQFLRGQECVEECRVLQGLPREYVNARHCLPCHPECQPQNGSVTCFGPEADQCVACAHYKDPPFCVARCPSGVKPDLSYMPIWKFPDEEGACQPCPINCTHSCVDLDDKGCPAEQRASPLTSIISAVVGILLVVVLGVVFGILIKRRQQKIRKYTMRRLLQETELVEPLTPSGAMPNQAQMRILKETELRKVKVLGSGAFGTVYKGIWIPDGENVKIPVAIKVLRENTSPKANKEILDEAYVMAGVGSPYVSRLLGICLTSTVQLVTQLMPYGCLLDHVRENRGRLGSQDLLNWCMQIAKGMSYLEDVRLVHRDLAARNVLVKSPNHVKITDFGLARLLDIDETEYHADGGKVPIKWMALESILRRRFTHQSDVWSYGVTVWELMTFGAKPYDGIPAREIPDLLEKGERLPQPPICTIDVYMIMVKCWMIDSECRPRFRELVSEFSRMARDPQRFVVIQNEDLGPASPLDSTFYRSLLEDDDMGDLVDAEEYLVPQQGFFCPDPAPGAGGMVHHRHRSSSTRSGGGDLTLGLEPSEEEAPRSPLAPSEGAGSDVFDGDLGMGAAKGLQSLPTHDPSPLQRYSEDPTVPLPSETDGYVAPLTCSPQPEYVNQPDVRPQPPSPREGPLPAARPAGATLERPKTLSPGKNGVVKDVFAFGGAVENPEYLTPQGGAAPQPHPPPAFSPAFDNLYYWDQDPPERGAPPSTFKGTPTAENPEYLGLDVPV
Sequence of Testis-specific serine/threonine-protein kinase 1 (Homo sapiens) (Q9BXA7 whole entry): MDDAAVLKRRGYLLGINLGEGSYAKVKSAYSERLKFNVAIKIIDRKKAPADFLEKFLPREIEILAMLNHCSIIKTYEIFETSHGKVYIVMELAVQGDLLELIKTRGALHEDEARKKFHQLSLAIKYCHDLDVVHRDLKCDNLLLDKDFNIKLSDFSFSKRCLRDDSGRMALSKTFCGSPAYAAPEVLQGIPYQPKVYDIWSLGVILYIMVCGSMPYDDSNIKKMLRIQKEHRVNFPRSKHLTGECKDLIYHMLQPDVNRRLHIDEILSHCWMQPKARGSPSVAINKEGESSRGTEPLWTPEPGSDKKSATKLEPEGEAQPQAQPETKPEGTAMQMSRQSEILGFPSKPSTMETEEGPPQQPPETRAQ
Sequence of Dual specificity tyrosine-phosphorylation-regulated kinase 2 (Homo sapiens) (Q92630 whole entry): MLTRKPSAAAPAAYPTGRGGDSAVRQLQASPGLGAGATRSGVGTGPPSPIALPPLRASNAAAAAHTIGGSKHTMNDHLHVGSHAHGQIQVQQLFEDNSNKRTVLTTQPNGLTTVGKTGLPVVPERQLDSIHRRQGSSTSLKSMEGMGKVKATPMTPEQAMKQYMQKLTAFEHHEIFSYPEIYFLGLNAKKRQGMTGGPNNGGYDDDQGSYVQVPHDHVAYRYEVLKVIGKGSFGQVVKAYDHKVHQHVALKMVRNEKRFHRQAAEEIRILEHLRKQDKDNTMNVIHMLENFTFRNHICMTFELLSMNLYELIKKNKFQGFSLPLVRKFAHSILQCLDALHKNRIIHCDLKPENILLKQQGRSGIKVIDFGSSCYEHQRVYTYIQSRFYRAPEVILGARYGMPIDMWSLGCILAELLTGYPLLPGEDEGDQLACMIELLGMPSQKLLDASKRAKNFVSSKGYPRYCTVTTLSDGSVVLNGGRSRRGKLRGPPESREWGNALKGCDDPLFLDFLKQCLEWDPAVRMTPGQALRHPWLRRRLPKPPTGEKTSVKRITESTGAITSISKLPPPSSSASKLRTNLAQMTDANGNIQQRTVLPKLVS

The inhibition is the drop in the measured response relative to a control, in per cent. One may read the pIC50 as the negative decadic logarithm of the IC50, by convention in mol/L. Regarding `CCc1cc(Nc2nccc(-c3c(-c4ccc(OC)c(C(=O)Nc5c(F)cccc5F)c4)nc4ccccn34)n2)c(OC)cc1N1CCC(N2CCN(S(C)(=O)=O)CC2)CC1`, the inhibition is 11% in data set [1]; -10% in data set [6]; 4% in [7]; -8% in [9]; 21% in [12]; 21% in data set [13]. Also, in data set [17], the inhibition was determined as 1%. In addition, the results for the Activity result in [2] and in [14] were “Non-Toxic” and 11%, respectively. In addition, the pIC50 in data set [3] is 6.15; in [4] it was less than 5.00; in data set [5] it was less than 5.00; in [8], less than 5.00; in the data set on SK-OV-3, less than 4.70; with MX1 it was 6.72. Besides, the pIC50 in data set [10] was 7.89; in data set [11], less than 5.00; in data set [15], 5.20; in data set [18] it was 6.45. The outcome in the data set on COLO 205 was Active. Further, the inhibition entry in the data set with NIH-3T3/LISN is “inactive”. In data set [16], the inhibition at 3 µM was found to be 8%. For the same compound, the inhibition in vivo at 30 mg/kg in the data set with HT-29 came out at 47%.
